# Experimental data pooled from the literature.
# Lines come from different studies, so protocols differ. pIC50: −log10 of the molar value.
# Cell line: SK-OV-3
Compound,assay,setting,quantity,result
COc1ccc(C(=O)/C=C/c2cccc(Br)c2)cc1S(N)(=O)=O,"cell growth or viability, SRB",48 h,GI50,4.1 µM
NC(=O)c1cccc2cn(-c3ccc([C@@H]4CCCNC4)cc3)nc12,colony formation,,pIC50,5.27
OCc1ccc2c(c1C#Cc1ccc(O)cc1)C(c1ccc(O)cc1)(c1ccc(O)cc1)c1cc(O)ccc1-2,"cell growth or viability, MTT",48 h,pIC50,< 4.30
O=C(c1cc(Cc2n[nH]c(=O)c3ccccc23)ccc1F)N1CCN(C(=O)C2CC2)CC1,colony formation,,pIC50,5.12
COc1ccc(C(=O)/C=C/c2cccc3ccccc23)cc1S(N)(=O)=O,"cell growth or viability, SRB",48 h,GI50,3.7 µM
COc1cc(-c2ccc(-c3ccc(C(=N)N)nc3)s2)cc(OC)c1OC,"cell growth or viability, SRB",,GI50,13.1 µM
C#C[C@@]1(O)[C@@H](CO)O[C@@H](n2cc(Cl)c3c(N)ncnc32)[C@@H]1O,"cell growth or viability, SRB",,GI50,0.119 µM
COc1ccc(C(=O)/C=C/c2ccccc2Br)cc1S(N)(=O)=O,"cell growth or viability, SRB",10 µM,inhibition,30%
O=c1[nH]cc(F)c(=O)[nH]1,"cell growth or viability, MTT",48 h,pIC50,4.43
CCN1CCN(Cc2ccc(Nc3ncc(F)c(-c4cc(F)c5nc(C)n(C(C)C)c5c4)n3)nc2)CC1,"cell growth or viability, CCK-8",,pIC50,5.79
C[C@]12CC[C@@H]3c4ccc(O)cc4CC[C@H]3[C@@H]1CC[C@@H]2O,"cell growth or viability, ATP luminescence",72 h,EC90,56.8 µM
CC(=O)OC[C@H]1O[C@@H]([S-])[C@H](OC(C)=O)[C@@H](OC(C)=O)[C@@H]1OC(C)=O.CCP(CC)CC.[Au+],"cell growth or viability, resazurin",,pIC50,5.57
COc1cc(CNC(=O)CCCC/C=C/C(C)C)ccc1OCc1cn(-c2ccc(C(F)(F)F)cc2)nn1,"cell growth or viability, SRB",,pIC50,4.97
CC(C)C[C@H](NC(=O)[C@H](Cc1ccccc1)NC(=O)c1cnccn1)B(O)O,"cell growth or viability, ATP luminescence",,pIC50,7.60
COc1ccc(C(=O)/C=C/c2ccc(Cl)c(Cl)c2)cc1S(N)(=O)=O,"cell growth or viability, SRB",48 h,GI50,5.5 µM
Cc1cc(C)n(C(=S)[S][Au][PH](CCCCCC[PH]([Au][S]C(=S)n2nc(C)cc2C)(c2ccccc2)c2ccccc2)(c2ccccc2)c2ccccc2)n1,cell growth or viability,,GI50,0.852 µM
COc1ccc(C(=O)/C=C/c2ccc3ccccc3c2)cc1S(N)(=O)=O,"cell growth or viability, SRB",48 h,GI50,4.9 µM
COc1cc(CNC(=O)CCCC/C=C/C(C)C)ccc1OCc1cn(-c2ccc(C#N)cc2)nn1,"cell growth or viability, SRB",,pIC50,4.49
